One may read the Ki as the dissociation constant of the complex between target and ligand, obtained from inhibition or displacement. As usually defined, the EC50 is the concentration that produces a half-maximal response.

Assay [1] deals with Mus musculus. The experiment in a line: Effect on wild type mouse assessed as time taken for duration of self grooming at 30 mg/kg, ip after 30 mins under 40 lux lighting (reference value: 43.7 +/- 10.8 sec). It counts as functional. The conditions noted are these: 0.5 h.
Assay [2] has as its system Mus musculus. Kind of assay: Effect on shank3-/- mouse model of autism spectrum disorder assessed as time taken for duration of self grooming at 30 mg/kg, ip after 30 mins under 40 lux lighting (reference value: 224 +/- 47.4 sec). It counts as functional. Conditions: 0.5 h; call rule not given here.
The target of assay [3] is T1, 5-hydroxytryptamine receptor 7 (Homo sapiens, UniProt P34969). The experiment in a line: Displacement of [3H] D-lysergic acid diethylamide from 5-HT7R (unknown origin) transfected in HEK293 cells incubated for 1.5 hrs by microbeta scintillation counter analysis. The conditions noted are these: read-out: Ki. It is filed as cell-based. In general terms: Displacement assays read how much labelled ligand stays bound in the presence of the test substance.
T1 sequence (P34969 whole entry): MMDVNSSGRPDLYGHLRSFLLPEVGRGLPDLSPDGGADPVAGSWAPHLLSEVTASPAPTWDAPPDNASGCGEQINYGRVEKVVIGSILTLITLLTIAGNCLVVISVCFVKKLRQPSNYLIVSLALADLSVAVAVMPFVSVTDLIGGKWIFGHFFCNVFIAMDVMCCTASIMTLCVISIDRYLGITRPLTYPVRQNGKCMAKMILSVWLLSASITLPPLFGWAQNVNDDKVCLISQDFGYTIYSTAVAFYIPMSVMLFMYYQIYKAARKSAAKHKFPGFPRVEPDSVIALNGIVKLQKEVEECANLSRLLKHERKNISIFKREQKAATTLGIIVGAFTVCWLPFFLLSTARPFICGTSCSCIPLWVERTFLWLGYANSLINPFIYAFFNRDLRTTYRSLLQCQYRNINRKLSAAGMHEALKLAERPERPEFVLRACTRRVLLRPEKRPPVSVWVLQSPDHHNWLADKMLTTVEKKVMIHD

In assay [4] the target is T1, 5-hydroxytryptamine receptor 7. Kind of assay: Agonist activity at 5-HT7R (unknown origin) transfected in HEK293 cells expressing tTA-dependent luciferase reporter and beta arrestin 2-TEV fusion gene assessed as beta arrestin recruitment incubated for 22 hrs by Tango assay. It counts as functional, cell-based. Conditions: hek293. For orientation: In a reporter assay the amount or activity of a reporter protein is the signal.

For assay [5], the target named is T2, 5-hydroxytryptamine receptor 1A (Homo sapiens, UniProt P08908).
T2 sequence (P08908 whole entry): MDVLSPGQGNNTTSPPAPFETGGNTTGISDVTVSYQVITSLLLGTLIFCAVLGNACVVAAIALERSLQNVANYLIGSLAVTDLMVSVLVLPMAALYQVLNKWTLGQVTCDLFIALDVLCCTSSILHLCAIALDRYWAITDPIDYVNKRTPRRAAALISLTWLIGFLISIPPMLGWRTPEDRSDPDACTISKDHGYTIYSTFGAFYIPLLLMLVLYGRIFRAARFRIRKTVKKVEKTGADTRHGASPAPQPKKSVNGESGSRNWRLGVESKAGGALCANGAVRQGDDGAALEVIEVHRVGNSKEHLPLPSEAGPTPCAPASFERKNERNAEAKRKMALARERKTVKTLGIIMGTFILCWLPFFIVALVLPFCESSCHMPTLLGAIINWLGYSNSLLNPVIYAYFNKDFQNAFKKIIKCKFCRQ
Kind of assay: Binding affinity to 5-HT1AR (unknown origin). Summed up: (§1)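 Run by the NIMH Psychoactive Drug Screening Program as competition radioligand binding on crude membranes of cells expressing the recombinant receptor. Eleven dilutions (0.05 nM–50 μM, prepared at 5× assay concentration) were made in 50 mM Tris-HCl, 10 mM MgCl₂, 1 mM EDTA, pH 7.4. Incubation was 1.5 h at rt in the dark, followed by GF/B filtration (0.3% PEI) and scintillation counting. IC₅₀ was converted to Ki; at least triplicate.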

Assay [6] concerns the target 5-hydroxytryptamine receptor 1B (Homo sapiens, UniProt P28222). Kind of assay: Binding affinity to 5-HT1BR (unknown origin). Summed up: as §1
For assay [7], the target named is 5-hydroxytryptamine receptor 1D (Homo sapiens, UniProt P28221). The experiment in a line: Binding affinity to 5-HT1DR (unknown origin). Summed up:
as §1

Assay [8] addresses 5-hydroxytryptamine receptor 1E (Homo sapiens, UniProt P28566). The experiment in a line: Binding affinity to 5-HT1ER (unknown origin). Summed up:
as §1

For assay [9], the target named is 5-hydroxytryptamine receptor 2A (Homo sapiens, UniProt P28223). Kind of assay: Binding affinity to 5-HT2AR (unknown origin). Summed up: as §1
5-hydroxytryptamine receptor 2A, sequence (P28223 whole entry): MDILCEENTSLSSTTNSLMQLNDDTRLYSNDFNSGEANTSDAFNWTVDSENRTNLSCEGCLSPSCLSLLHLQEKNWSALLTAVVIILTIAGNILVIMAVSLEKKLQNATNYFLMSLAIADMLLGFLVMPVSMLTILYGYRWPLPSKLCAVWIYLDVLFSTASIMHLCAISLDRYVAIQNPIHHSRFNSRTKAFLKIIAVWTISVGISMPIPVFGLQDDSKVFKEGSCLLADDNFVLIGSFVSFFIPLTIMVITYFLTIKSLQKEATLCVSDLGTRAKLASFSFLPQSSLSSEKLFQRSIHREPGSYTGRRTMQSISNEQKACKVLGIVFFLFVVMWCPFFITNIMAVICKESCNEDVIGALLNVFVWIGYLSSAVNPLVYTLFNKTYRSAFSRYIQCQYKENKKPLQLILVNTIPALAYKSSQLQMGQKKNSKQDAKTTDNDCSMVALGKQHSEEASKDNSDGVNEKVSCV
Assay [10] deals with 5-hydroxytryptamine receptor 2B (Homo sapiens, UniProt P41595). Kind of assay: Binding affinity to 5-HT2BR (unknown origin). Summed up: as §1
5-hydroxytryptamine receptor 2B, sequence (P41595 whole entry): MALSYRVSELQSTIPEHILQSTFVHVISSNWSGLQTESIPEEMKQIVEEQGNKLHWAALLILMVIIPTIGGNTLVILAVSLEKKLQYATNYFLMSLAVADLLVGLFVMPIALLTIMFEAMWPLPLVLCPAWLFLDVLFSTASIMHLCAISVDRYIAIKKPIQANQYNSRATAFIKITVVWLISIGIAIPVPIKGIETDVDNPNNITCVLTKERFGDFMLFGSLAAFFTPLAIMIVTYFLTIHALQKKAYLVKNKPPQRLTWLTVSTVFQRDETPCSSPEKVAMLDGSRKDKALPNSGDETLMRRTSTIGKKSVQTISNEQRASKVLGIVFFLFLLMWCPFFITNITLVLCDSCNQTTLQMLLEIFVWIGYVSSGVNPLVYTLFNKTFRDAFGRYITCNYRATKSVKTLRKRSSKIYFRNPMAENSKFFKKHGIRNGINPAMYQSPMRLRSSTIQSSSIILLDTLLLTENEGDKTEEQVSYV
In assay [11] the target is T3, 5-hydroxytryptamine receptor 2C (Homo sapiens, UniProt P28335).
T3 sequence (P28335 whole entry): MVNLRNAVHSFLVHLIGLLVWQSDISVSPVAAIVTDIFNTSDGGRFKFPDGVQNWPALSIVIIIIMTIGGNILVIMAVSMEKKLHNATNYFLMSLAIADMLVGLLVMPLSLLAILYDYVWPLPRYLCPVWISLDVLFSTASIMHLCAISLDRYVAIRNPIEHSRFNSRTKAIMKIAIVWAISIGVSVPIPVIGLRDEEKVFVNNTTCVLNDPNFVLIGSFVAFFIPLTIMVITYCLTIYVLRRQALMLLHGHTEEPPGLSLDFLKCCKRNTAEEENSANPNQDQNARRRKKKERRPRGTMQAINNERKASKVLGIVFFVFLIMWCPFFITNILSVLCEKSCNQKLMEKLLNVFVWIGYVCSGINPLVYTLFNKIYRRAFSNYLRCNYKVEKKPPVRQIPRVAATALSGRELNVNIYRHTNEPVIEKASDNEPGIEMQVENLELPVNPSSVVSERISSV
The experiment in a line: Binding affinity to 5-HT2CR (unknown origin). Summed up:
as §1

In assay [12] the target is T4, 5-hydroxytryptamine receptor 3A (Homo sapiens, UniProt P46098).
T4 sequence (P46098 whole entry): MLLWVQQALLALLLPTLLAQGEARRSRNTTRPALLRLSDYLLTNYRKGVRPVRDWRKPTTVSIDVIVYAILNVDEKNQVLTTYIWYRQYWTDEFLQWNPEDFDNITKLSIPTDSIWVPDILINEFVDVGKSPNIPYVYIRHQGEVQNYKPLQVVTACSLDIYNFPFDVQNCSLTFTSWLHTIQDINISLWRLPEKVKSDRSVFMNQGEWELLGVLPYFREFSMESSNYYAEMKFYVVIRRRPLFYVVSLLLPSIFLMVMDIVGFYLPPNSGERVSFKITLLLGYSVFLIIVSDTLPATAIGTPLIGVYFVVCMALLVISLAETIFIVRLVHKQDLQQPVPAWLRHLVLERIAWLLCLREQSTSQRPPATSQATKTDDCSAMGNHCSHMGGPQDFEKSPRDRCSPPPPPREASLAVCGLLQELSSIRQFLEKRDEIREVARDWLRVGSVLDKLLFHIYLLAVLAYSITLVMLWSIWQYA
The experiment in a line: Binding affinity to 5-HT3R (unknown origin). Summed up: as §1

The target in assay [13] is 5-hydroxytryptamine receptor 5A (Homo sapiens, UniProt P47898). The experiment in a line: Binding affinity to 5-HT5AR (unknown origin). Summed up: as §1
5-hydroxytryptamine receptor 5A, sequence (P47898 whole entry): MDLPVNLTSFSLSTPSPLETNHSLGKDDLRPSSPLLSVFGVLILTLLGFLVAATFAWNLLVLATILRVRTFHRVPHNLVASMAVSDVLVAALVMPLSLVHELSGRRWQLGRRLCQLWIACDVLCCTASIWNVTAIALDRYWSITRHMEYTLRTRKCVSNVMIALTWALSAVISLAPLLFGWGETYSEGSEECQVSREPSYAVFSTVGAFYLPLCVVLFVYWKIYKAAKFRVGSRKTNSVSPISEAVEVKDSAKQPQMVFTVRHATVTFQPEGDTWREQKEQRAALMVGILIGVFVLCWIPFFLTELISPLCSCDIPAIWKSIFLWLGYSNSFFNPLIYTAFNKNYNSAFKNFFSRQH
The target of assay [14] is 5-hydroxytryptamine receptor 6 (Homo sapiens, UniProt P50406). The experiment in a line: Binding affinity to 5-HT6R (unknown origin). Summed up:
as §1

Assay [15] concerns the target T1, 5-hydroxytryptamine receptor 7.

5-hydroxytryptamine receptor 6, sequence (P50406 whole entry): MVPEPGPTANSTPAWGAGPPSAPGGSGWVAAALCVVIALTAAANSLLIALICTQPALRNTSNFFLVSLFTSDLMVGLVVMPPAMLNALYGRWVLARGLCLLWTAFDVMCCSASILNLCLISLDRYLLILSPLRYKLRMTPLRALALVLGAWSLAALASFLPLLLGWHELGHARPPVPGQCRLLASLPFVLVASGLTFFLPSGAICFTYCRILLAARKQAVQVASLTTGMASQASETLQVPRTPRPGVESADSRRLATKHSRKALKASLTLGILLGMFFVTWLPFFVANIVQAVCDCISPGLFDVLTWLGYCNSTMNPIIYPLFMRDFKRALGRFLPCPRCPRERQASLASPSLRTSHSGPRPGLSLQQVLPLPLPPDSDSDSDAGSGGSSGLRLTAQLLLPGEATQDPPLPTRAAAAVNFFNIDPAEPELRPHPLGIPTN
5-hydroxytryptamine receptor 1B, sequence (P28222 whole entry): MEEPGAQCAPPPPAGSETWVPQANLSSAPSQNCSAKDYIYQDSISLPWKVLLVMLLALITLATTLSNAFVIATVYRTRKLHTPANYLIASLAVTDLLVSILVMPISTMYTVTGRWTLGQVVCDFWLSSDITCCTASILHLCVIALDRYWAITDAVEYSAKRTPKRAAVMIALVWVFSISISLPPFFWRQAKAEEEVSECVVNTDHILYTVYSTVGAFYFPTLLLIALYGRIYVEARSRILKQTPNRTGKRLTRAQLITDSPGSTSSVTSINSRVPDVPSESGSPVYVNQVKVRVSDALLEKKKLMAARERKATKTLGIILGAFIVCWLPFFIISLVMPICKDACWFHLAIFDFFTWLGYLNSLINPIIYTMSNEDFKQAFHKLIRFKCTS
5-hydroxytryptamine receptor 1D, sequence (P28221 whole entry): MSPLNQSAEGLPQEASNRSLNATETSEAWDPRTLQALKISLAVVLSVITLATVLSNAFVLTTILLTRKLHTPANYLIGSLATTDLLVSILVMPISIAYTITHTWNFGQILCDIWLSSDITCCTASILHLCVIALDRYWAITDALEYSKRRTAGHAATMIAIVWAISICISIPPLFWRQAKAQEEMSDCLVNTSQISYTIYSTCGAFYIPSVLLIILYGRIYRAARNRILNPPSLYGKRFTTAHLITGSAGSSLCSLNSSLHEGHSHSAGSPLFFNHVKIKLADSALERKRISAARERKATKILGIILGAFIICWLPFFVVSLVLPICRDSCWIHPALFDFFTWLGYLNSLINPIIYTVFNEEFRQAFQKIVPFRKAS
5-hydroxytryptamine receptor 1E, sequence (P28566 whole entry): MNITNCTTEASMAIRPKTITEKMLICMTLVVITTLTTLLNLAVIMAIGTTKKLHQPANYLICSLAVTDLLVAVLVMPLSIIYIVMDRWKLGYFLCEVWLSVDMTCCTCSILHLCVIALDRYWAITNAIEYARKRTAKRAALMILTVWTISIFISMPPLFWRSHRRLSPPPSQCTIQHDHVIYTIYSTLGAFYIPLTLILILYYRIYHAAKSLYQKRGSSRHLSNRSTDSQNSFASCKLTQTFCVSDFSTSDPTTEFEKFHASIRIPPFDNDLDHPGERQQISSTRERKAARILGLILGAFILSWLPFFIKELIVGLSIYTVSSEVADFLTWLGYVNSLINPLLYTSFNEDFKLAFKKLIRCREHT

On to `CC1CCN(CC[C@H]2CCCN2S(=O)(=O)c2cccc(O)c2)CC1`, for which the Time in assay [1] worked out at 29.3 s; in [2] it was 181 s.
With `CCN(CC)CCc1ccc(Cl)c(-c2ccccc2OC)c1`, the Ki in [3] is 25 nM; in [5], 84 nM; in [6], 160 nM; in [7], 8.4 nM; in assay [8], 6700 nM; in assay [9] it was 680 nM. Also, the Ki in [10] was 320 nM; in [11], greater than 10000 nM; in [12], greater than 10000 nM; in assay [13] it was 2100 nM; in assay [14], greater than 10000 nM. The figures for the EC50 result in assay [4] and in [15] were “Not Active” and 1900 nM, respectively.
Take `CCCN(CCC)CCc1ccc(Cl)c(-c2ccccc2OC)c1`: the Ki in assay [3] was 20 nM; in assay [5] it was 65 nM; in assay [6] it was 160 nM; in assay [7], 38 nM; in assay [8] it was greater than 10000 nM; in [9], 1200 nM. The inhibitory constant (Ki) in [10] was 230 nM; in assay [11], greater than 10000 nM; in assay [12], greater than 10000 nM; in assay [13], 2900 nM; in [14], greater than 10000 nM. In addition, the figures for the EC50 entry in [4] and in [15] were “Not Active” and 1400 nM, respectively.

(Values after ChEMBL document CHEMBL5038590, “Discovery of G Protein-Biased Ligands against 5-HT7R” (J Med Chem, 2021).)
